# KCNK3 block – human KCNK3 channel inhibition, primary screen; O14649; CHO-KCNK3 thallium flux, FluxOR fluorescence; active compounds read low; B-score at 10 µM; 340,000 compounds, 0.84% hits; AID 602410;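 active means B-score under library mean minus 4 SD, starting fluorescence ratio at most library mean plus 5 SD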;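 further: more negative B-score means stronger inhibition of thallium flux through KCNK3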
# Kir21 inh – Kir2.1 (mouse) channel inhibition; P35561; HEK293-Kir2.1, FluxOR thallium flux fluorescence; active compounds read low; B-score at 10 µM; 310,000 compounds, 0.85% hits;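 active means fluorescence ratio B-score at or below minus 3 SD of library scores, with starting-brightness B-score within 2 SD, cut at about -4.2 in these data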;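 further: channel flux triggered by added potassium and thallium sulfate stimulus; B-score of peak minus minimum fluorescence over baseline after thallium stimulus; more negative B-score means stronger Kir2.1 block with less thallium influx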
# KCNQ1 block – inhibitors of human KCNQ1 potassium channel; B-score at 10 µM; 310,000 compounds, 1.3% hits; CHO-K1 KCNQ1, FluxOR thallium flux fluorescence; active compounds read high; P51787;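 active means compounds whose thallium flux B-score, printed positive for inhibition, exceeds three library SD while starting fluorescence stays within three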;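 further: channel opened by potassium depolarization with thallium stimulus after 20 min compound exposure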
# KCNK9 inh – inhibitors of human KCNK9 two-pore domain potassium channel; HEK293 KCNK9, FluxOR thallium flux fluorescence; active compounds read low; B-score at 10 µM; 310,000 compounds, 1.2% hits; AID 488922; Q9NPC2;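 active means ratio B-score over 3 SD below the library mean, with starting fluorescence within 5 SD of its mean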;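 further: negative B-score means less thallium flux so channel inhibition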
# KCNQ1 pot – human KCNQ1 channel potentiation or activation; AID 2648; 310,000 compounds, 0.35% hits; P51787; CHO-K1 KCNQ1, thallium flux FluxOR fluorescence; active compounds read high; B-score at 10 µM;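 active means fluorescence ratio B-score, a plate-corrected score, at least three library SD, with initial intensity B-score within 5 SD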
#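 Assay system: CHO-K1 cells stably expressing KCNQ1. Medium: assay buffer for compound exposure, DMSO matched across wells. Timing: 37 °C overnight plating, 90-min dark dye load, 20-min compound pretreatment. Signal: kinetic FluxOR fluorescence, 10 s baseline plus 110 s post-stimulus.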
# hERG rescue – hERG (human) protection from proarrhythmic block. Q12809. CHO-hERG, FluxOR thallium flux, dofetilide IC70 present. 310,000 compounds, 0.51% hits. AID 1511. activation (rescue from dofetilide block), less the hit threshold, % at 10 µM;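 active means activation above the mean of controls blocked by dofetilide plus 5 SD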;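 further: thallium influx through hERG after potassium depolarization seen as dye fluorescence rise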
# Target sequence (Q12809 whole entry, looked up): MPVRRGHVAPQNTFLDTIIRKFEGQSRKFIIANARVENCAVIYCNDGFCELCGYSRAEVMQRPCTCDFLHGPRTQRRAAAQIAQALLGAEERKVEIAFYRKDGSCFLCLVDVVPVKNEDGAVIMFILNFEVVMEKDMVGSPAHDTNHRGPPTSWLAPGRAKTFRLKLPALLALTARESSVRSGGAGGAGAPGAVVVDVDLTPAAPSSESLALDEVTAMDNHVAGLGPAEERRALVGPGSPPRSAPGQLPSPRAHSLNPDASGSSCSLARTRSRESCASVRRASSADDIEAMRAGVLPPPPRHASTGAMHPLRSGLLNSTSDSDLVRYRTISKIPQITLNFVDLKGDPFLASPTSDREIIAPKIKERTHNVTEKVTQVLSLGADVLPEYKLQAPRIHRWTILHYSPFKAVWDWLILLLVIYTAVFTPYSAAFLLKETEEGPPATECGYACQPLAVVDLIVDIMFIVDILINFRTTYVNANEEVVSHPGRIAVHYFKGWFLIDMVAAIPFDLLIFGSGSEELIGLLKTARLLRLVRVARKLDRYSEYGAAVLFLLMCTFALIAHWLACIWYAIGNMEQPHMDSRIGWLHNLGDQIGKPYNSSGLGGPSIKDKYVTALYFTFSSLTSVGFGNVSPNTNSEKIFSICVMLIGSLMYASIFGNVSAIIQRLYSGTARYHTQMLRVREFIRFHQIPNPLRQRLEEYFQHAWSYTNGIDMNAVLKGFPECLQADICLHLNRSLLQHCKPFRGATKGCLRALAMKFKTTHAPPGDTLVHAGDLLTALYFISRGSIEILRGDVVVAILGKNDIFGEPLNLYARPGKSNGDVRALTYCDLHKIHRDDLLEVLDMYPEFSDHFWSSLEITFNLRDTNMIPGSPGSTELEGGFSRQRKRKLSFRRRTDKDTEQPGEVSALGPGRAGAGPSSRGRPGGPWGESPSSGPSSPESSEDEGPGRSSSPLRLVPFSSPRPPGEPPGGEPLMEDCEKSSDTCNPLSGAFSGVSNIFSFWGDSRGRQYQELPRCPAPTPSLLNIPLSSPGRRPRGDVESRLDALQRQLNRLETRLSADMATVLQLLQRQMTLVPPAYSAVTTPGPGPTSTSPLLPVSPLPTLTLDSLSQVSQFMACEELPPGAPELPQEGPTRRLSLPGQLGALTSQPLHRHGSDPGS
# KCNQ1 inh valid – confirmation of human KCNQ1 potassium channel inhibitors; shares compounds with KCNQ1 block; KCNQ1 cell line, FluxOR thallium flux fluorescence; inhibition, % at 10 µM; 1,600 compounds, 93% hits; AID 588353;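 active means primary screen active, with duplicate mean exceeding buffer control mean plus 3 SD of buffer wells, cut at about 28% in these data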;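 further: 0% = buffer control ratio and 100% = XE991 inhibitor control ratio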
# CHO KCNQ1 ctr – counter-screen for KCNQ1 inhibitors: effect in parental CHO cells; shares compounds with KCNQ1 block; parental CHO-K1, FluxOR thallium flux fluorescence ratio; active compounds read low; zero means no signal rise above baseline; fluorescence ratio (Tl flux) at 10 µM; 1,600 compounds, 21% hits; AID 588366;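 active means mean of duplicate thallium-flux fluorescence ratios in parental host cells more than 5 SD below the buffer control mean, cut at about 0.38 in these data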;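 further: ratio is peak minus minimum fluorescence divided by baseline fluorescence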
# KCNQ1 APC inh – blocks human KCNQ1 current in automated patch clamp. shares compounds with KCNQ1 block. KCNQ1-CHO cells. calls only at 10 µM. 490 compounds, 20% hits. AID 624120;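 active means KCNQ1 current drop exceeding 3 SD of negative control wells, seen in both duplicate runs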;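 further: steady state current during a 2 s step from -80 to +40 mV; negative values mean current inhibition and positive values mean potentiation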
# KCNQ2 inh – KCNQ1 inhibitor that also blocks rat KCNQ2 channel; shares compounds with KCNQ1 block; KCNQ2 cells, FluxOR thallium flux fluorescence; inhibition, % at 10 µM; 1,600 compounds, 71% hits;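 active means mean percent inhibition of the KCNQ2 thallium signal more than 5 SD above the buffer-only control wells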;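 further: KCNQ2 expressed in CHO cells; 0% = buffer control wells and 100% = XE-991 inhibitor control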
# KCNQ1-KCNE1 inh – KCNQ1 inhibitor that also blocks human KCNQ1/KCNE1 channel; shares compounds with KCNQ1 block; KCNQ1/KCNE1 cells, FluxOR thallium flux fluorescence; inhibition, % at 10 µM; 1,600 compounds, 77% hits; AID 652147;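 active means mean percent inhibition of duplicate wells above the buffer-only control mean plus 3 SD of those controls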;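 further: 0% = buffer only wells and 100% = XE-991 inhibitor control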
# Numbers without * were called inactive; i = inactive; nt = no result given; + = active, no number. Shown are actives, neighbours in structure and some others; about 3.8% of the full set was active somewhere.
SMILES,KCNK3 block,Kir21 inh,KCNQ1 block,KCNK9 inh,KCNQ1 pot,hERG rescue,KCNQ1 inh valid,CHO KCNQ1 ctr,KCNQ2 inh,KCNQ1-KCNE1 inh,others
CCOC(=O)c1ccc(NC(=O)NCc2cccnc2)cc1,i,-0.38,i,i,i,1.1,nt,nt,nt,nt,
c1ccc(-c2noc(-c3ccccc3-c3ccccc3)n2)cc1,i,0.41,7*,i,i,-8.1,133.0*,0.401,115.3%*,193.5%*,KCNQ1 APC inh=i
FC(F)(F)c1ccnc(NCc2ccco2)n1,i,0.6,i,i,i,-6.3,nt,nt,nt,nt,
O=C(Nc1ccccc1)Nc1cc(Cl)cc(Cl)c1,i,0.34,10*,i,i,-13.6,28.5*,0.517,77.7%*,i,
CCCCNC(=O)C1Cc2cc(S(=O)(=O)N3CCCCC3)ccc2N1C(C)=O (stereo not drawn),i,-0.04,i,i,i,-8.1,nt,nt,nt,nt,
Cc1cccc(C(=O)N2CCCC(N3CCN(Cc4ccc5c(c4)OCO5)CC3)C2)n1 (stereo not drawn),i,-0.16,i,i,i,-3.7,nt,nt,nt,nt,
COc1ccc(N(CC(=O)NCc2ccc(Cl)cc2)S(=O)(=O)c2c(C)n[nH]c2C)cc1,i,-0.03,7*,i,i,-22.5,58.5*,0.489,74.7%*,60.0%*,
COC(=O)c1c(NS(=O)(=O)c2ccc(C)cc2)sc2c1CCC(C)C2 (stereo not drawn),i,nt,nt,nt,nt,nt,nt,nt,nt,nt,
O=C(Nc1nc(-c2ccccc2)cs1)c1ccccc1NS(=O)(=O)c1ccc(F)cc1,i,-0.8,10*,i,i,-28.9,105.0*,0.331*,i,151.0%*,
CC(C)(C)c1ccc(S(=O)(=O)/N=C2\C=C(NS(=O)(=O)c3ccccc3)C(=O)c3ccccc32)cc1,i,-1.89,8*,-7*,i,-25.3,69.5*,0.445,77.3%*,141.5%*,
Cc1c(C(=O)N2CCN(S(=O)(=O)c3cc(F)ccc3F)CC2)oc2ccccc12,i,nt,nt,nt,nt,nt,nt,nt,nt,nt,
Cc1ccc(NC(=O)Nc2ccc3c(c2)CCC3)cc1,i,-0.4,i,i,i,-10.9,nt,nt,nt,nt,
Cc1ccccc1-n1c(SCC(=O)Nc2ccccc2)nc2nc3c(cc2c1=O)CCCC3,i,-2.4,i,i,i,-16.3,nt,nt,nt,nt,
CCN(C(=O)CSc1nc2ccc(O)cc2c(=O)n1-c1ccc(OC)c(OC)c1)C1CCS(=O)(=O)C1 (stereo not drawn),i,nt,nt,nt,nt,nt,nt,nt,nt,nt,
COC(=O)c1cc(NC(=S)Nc2cc(Cl)cc(Cl)c2)cc(C(=O)OC)c1,i,-0.15,8*,i,i,-11.3,66.0*,0.416,59.3%*,i,
COc1ccc(Cl)cc1NC(=S)N1CC(C)OC(C)C1 (stereo not drawn),i,0.42,i,i,i,-6.5,nt,nt,nt,nt,
O=C1C(CCCNC(=S)NCc2ccccc2)NC(=S)N1Cc1ccccc1 (stereo not drawn),i,-1.11,6*,i,i,-8.6,77.5*,0.303*,i,115.0%*,
CCN(CC)S(=O)(=O)c1cccc(C(=O)Nc2cc(C)on2)c1,i,-0.63,i,i,i,-8.5,nt,nt,nt,nt,
COc1ccc(C2CC(=O)c3cnc(N4CCN(Cc5ccccc5)CC4)nc3C2)cc1 (stereo not drawn),i,-0.58,6*,i,i,-6.3,67.5*,0.42,102.0%*,105.0%*,
Cc1ccc(N/C=C2\CCCCC2=O)nc1,i,-0.68,i,i,i,-15.6,nt,nt,nt,nt,
COc1ccc(NC(=O)c2ccccc2-c2ccccc2C(=O)O)cc1,i,0.03,i,i,i,-2.3,nt,nt,nt,nt,
O=C(CSc1nc2ccccc2c(=O)n1Cc1ccco1)N1CCN(c2ccccc2)CC1,i,0.71,i,i,i,-22.3,nt,nt,nt,nt,
CCCCSc1nnc(-c2ccc(C)cc2)c2ccccc12,i,-2.46,11*,-7.08*,i,-22.1,153.5*,0.428,103.0%*,175.0%*,KCNQ1 APC inh=i
COC(=O)C(Cc1ccccc1)NC(=O)c1cc(S(=O)(=O)N(C)C)ccc1Cl (stereo not drawn),i,0.14,i,i,i,-5.5,nt,nt,nt,nt,
Cc1nn(C2CCS(=O)(=O)C2)c(Cl)c1/C=C/C(=O)OCC(N)=O (stereo not drawn),i,-0.42,i,i,i,-8.8,nt,nt,nt,nt,
SMILES,KCNK3 block,Kir21 inh,KCNQ1 block,KCNK9 inh,KCNQ1 pot,hERG rescue,KCNQ1 inh valid,CHO KCNQ1 ctr,KCNQ2 inh,KCNQ1-KCNE1 inh,others
COc1cccc(CNc2ccc(C)c(Cl)c2)c1,i,1.44,i,i,i,-3.6,nt,nt,nt,nt,
O=C(COC(=O)c1ccccc1Cc1ccccc1)Nc1ccc(SC(F)F)cc1,i,0.76,7*,i,i,-8.0,86.5*,0.407,127.7%*,101.0%*,
N#CC(c1ccccc1)(c1ncc(C(F)(F)F)cc1Cl)N1CCOCC1 (stereo not drawn),i,0.03,6*,i,i,-11.4,74.5*,0.473,99.0%*,84.0%*,
CCc1noc(C)c1C(=O)N1CCCSC1=Nc1ccccc1Cl,i,-0.83,7*,i,i,-16.6,80.5*,0.429,66.3%*,110.0%*,
CCN(CC(=O)NCc1ccc(F)cc1)C(=O)CN1CCN(c2ccccc2OC)CC1,i,-0.12,i,i,i,-6.8,nt,nt,nt,nt,
CSCc1cc(N(C)c2ccccc2)nc(-c2ccccc2)n1,i,-1.09,7*,i,i,-5.5,91.0*,0.444,91.0%*,98.0%*,KCNQ1 APC inh=i
Cc1nnc2n1CCCCC2,i,0.78,i,i,i,-2.3,nt,nt,nt,nt,
COC(=O)C(CC(=O)c1ccc(Cl)cc1)c1ccccc1 (stereo not drawn),i,nt,nt,nt,nt,nt,nt,nt,nt,nt,
Fc1ccc(NC(=S)Nc2ccccc2N2CCOCC2)cc1Cl,i,-7.36*,9*,i,i,-22.4,0.0,0.499,i,i,

# Compound activity (PubChem)
